A selection: hits, their analogues and other compounds. The true share with any hit is near 1.5%.
NR1D1 modulator – modulators of Rev-erb alpha DNA binding, primary screen, biochemical, FITC-DNA, fluorescence polarization, uHTS | Rev-erbα–FITC-DNA binding, 90 min | activity, % at 10 µM | 370,000 tested, 0.79% active | AID 1259318, 2017;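 active = activity above about 14%, limit read from the data; passing the limit was not always enough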;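 note: 0% = DMSO wells with 35 nM protein and 100% = DMSO wells with 750 nM protein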
NR2E3 ag-1 – inhibitors of NR2E3-RetCOR corepressor binding, primary screen, NR2E3 agonist project, biochemical, TR-FRET, GST-NR2E3, biotin-RetCOR | inhibition of corepressor binding, % at 4.78 µM | Photoreceptor-specific nuclear receptor (Homo sapiens), Q9Y5X4 | 1536-well | 320,000 tested, 0.12% active;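 active = percent inhibition above the cutoff of mean plus 3 SD of all tested compounds, set per screening campaign, cut at about 20% in these data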;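 note: 0% = DMSO wells and 100% = biotin wells as full block of FRET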
Target sequence (Q9Y5X4 whole entry, looked up): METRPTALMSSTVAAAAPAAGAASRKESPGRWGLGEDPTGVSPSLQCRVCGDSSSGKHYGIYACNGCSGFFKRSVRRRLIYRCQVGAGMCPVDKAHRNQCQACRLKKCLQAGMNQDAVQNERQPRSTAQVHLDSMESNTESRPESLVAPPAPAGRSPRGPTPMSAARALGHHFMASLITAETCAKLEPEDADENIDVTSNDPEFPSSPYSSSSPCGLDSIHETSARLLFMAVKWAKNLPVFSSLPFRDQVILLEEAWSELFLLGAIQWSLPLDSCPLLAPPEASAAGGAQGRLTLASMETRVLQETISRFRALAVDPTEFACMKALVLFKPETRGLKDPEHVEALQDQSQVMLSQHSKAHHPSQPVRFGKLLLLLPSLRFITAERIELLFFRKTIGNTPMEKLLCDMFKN
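Material: NR2E3–RetCOR corepressor complex | Quantity: 1.35 nM GST-tagged NR2E3 final | Schedule: 5 h at 4 °C | Replication: Singlicate compound wells | Reagent: RetCOR corepressor, biotinylated, 7 nM | Controls: Biotin wells as high control, 0.6% DMSO wells as low control | Signal: TR-FRET, Eu(K)-anti-GST donor, streptavidin-D2 acceptor, ex 340, em 617/671 nm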
NR2E3 ag-2 – NR2E3 agonists in two-hybrid cells, primary screen, cell-based, luminescence, CHO-S, Gal4-NCOR/VP16-NR2E3; 360,000 tested, 0.35% active; Photoreceptor-specific nuclear receptor (Homo sapiens), Q9Y5X4; luciferase; inhibition of corepressor binding, % at 3.98 µM;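 active = inhibition above the mean of all tested compounds plus 3 SD, cut at about 70% in these data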;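 note: 0% = DMSO with NR2E3 transfected cells and 100% = cells lacking NR2E3 construct; higher means lower luciferase signal from less NR2E3 corepressor binding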
PG9 binder – binders of HIV-1 gp120 antibody PG9, primary screen, biochemical, TR-FRET; HIV-1 gp120 / PG9 antibody interaction; TR-FRET gp120-PG9 antibody binding; inhibition, % at 6.7 µM; 360,000 tested, 0.43% active; AID 624416, 2012; in the data active = inhibition above about 8.5%
PG9 binder conf – binders of anti-gp120 antibody PG9, confirmation, biochemical, TR-FRET; shares compounds with PG9 binder; TR-FRET PG9 antibody binding; inhibition, % at 6.7 µM; 1,500 tested, 90% active; in the data active = inhibition above about 9%
PGV04 Ab binding – binders of control antibody PGV04, counter-screen for PG9 antibody binder project, biochemical, TR-FRET, distinct HIV envelope site; shares compounds with PG9 binder; TR-FRET PGV04 antibody-gp120 binding; inhibition, % at 6.7 µM; 1,500 tested, 95% active; AID 651604, 2012; in the data active = inhibition above about 9.5%
NR1D1 mod conf – modulators of Rev-erb alpha DNA binding, confirmation, biochemical, FITC-DNA, fluorescence polarization, single point; shares compounds with NR1D1 modulator; 90 min; activation, % at 25 µM; 3,000 tested, 61% active; AID 1259319, 2017;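 active = activation at or above a set limit, or at least 3 SD above the negative control mean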;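 note: 0% = 35 nM protein with DMSO and 100% = 750 nM protein high control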
RORg DNA counter – modulation of RORgamma DNA binding, dose response, counter-screen for Rev-erb alpha modulator project, biochemical, fluorescence polarization, FITC-DNA | IC50, µM | purified RORgamma protein-FITC-DNA binding | AID 1259320, 2017 | 910 tested, 8% active | shares compounds with NR1D1 modulator;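 active = Compounds whose fitted half-maximal concentration for disrupting protein-DNA binding is below 10 micromolar; the record names Rev-erb in its text, so the target is in doubt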
* hit, by the source's call; . = not tested or not shown.

SMILES	NR1D1 modulator	NR2E3 ag-1	NR2E3 ag-2	PG9 binder	PG9 binder conf	PGV04 Ab binding	NR1D1 mod conf	others
Cc1cc(NC(=O)CSc2nc3ccccc3c(=O)n2Cc2ccc(F)cc2)no1	52.5*	-1.0	-25.9	41.6*	62.4*	65.4*	26.5*
COc1cccc(C(=O)N/N=c2\sc3ccccc3n2C)c1	-6.2	1.0	7.2	-2.3	.	.	.
CC[C@@H](CCCCCC#N)CCC(=O)N(c1ccccc1)c1ccccc1	-2.4	.	.	.	.	.	.
Cc1ccc(-c2nc3ncccc3o2)cc1NC(=O)COc1ccccc1	21.8*	-0.1	-5.6	9.1*	12.6*	18.1*	9.3
CCOC(=O)c1cc2sc(C)cc2n1CC(=O)NCCc1ccccc1	31.8*	-15.7	24.9	55.2*	49.2*	53.1*	13.5
COCCn1c(SCC(=O)Nc2cc(C)on2)nc2ccccc2c1=O	2.2	2.3	-5.2	-0.6	.	.	.
CCN(C(=O)COC(=O)c1ccc(Sc2ncn[nH]2)c([N+](=O)[O-])c1)c1ccccc1	-2.6	.	.	.	.	.	.
Cn1c(NC(=O)c2cccc(Cn3cc(Cl)cn3)c2)nc2ccccc21	25.1*	0.9	-121.4	50.8*	37.0*	53.3*	0.8
COc1cc(NC(=O)c2ccc(-c3ccc(Br)cc3)o2)ccc1NC(=O)C(C)C	36.9*	-0.5	-11.3	21.8*	40.9*	29.8*	15.6
N#C/C(C(=O)NCc1ccco1)=C1/SC=C(c2ccccc2)N1c1ccccc1	37.6*	-2.0	-1.3	40.8*	42.0*	58.5*	30.2*
COc1ccc(NS(=O)(=O)c2cc(N)ccc2N2CCCC2)cc1	11.2	.	-35.1	-1.6	.	.	.
O=c1cc(-c2ccccc2)[nH]c2nc3ccccc3n12	24.4*	5.4	-141.9	12.7*	20.1*	32.1*	16.6*
Cc1ccc(CNC(=O)CS(=O)(=O)Cc2nc(-c3ccc(C)cc3)oc2C)cc1	27.8*	0.7	2.6	28.4*	20.0*	53.2*	12.1
COCCCNC(=O)C[C@H]1C[C@@]2(C(=O)OC)C(=C[C@H](C3CCCC3)O[C@@H]2C)N(CCC2=CCCCC2)C1=O	3.4	.	.	.	.	.	.
O=C(CSc1nc2c(c(=O)[nH]1)CCCC2)N1CCOCC1	1.9	.	.	.	.	.	.
C[N+]1=C2N[C@@H](c3ccccc3)CC(=O)N2/C(=C\c2ccccc2)[C@@H]1Cc1ccccc1	-14.7	.	.	.	.	.	.
COc1ccccc1NC(=O)c1ccc(-c2ccc(Br)cc2)o1	7.3	4.8	-13.8	2.5	.	.	.
COc1ccc(C(=O)Nc2scc(-c3ccc(Cl)cc3Cl)c2C(N)=O)cc1	62.0*	0.7	-74.9	9.8*	6.8	19.0*	55.6*	RORg DNA counter=>40
Cc1ccc(NC(=O)c2ccc(CS(=O)(=O)Cc3ccccc3C)o2)c(C)c1	4.1	.	.	.	.	.	.
Cc1cc(C)cc(OCc2nc3ncc(Br)cc3[nH]2)c1	61.9*	4.4	-70.7	34.4*	47.4*	62.6*	38.5*	RORg DNA counter=>40
CCOc1ccc(-n2c(=O)c3sccc3n(CC(=O)Nc3cccc(OC)c3)c2=O)cc1	31.3*	-2.7	2.0	24.4*	25.6*	42.8*	27.4*
CCCCCCn1c(SCC(=O)Nc2cc(C)on2)nc2ccccc2c1=O	41.2*	1.1	-0.6	30.9*	23.2*	31.9*	18.1*
Cc1cccc2cc(C#N)c(SCC(=O)Nc3ccccc3N3CCOCC3)nc12	48.3*	5.4	-15.0	16.6*	16.7*	39.4*	44.0*	RORg DNA counter=>40
Cc1ccc(-c2nc3ncccc3o2)cc1NC(=O)c1cc2ccccc2o1	18.9*	1.3	-25.0	8.9*	11.8*	34.7*	-0.2
COc1ccc(NC(=O)c2sc3nc(N4CCOCC4)c4c(c3c2N)CC(C(C)C)OC4)c(OC)c1 (stereo not given)	-3.8	2.9	-14.7	-1.5	.	.	.
SMILES	NR1D1 modulator	NR2E3 ag-1	NR2E3 ag-2	PG9 binder	PG9 binder conf	PGV04 Ab binding	NR1D1 mod conf	others
COc1cc(/C=C2\SC(=S)NC2=O)ccc1OS(=O)(=O)c1ccccc1	.	-0.8	.	.	.	.	.
COc1ccc(/C(C)=N\NC(=O)c2ccco2)cc1	-4.3	.	.	.	.	.	.
CC1CN(S(=O)(=O)c2ccc(C(=O)Nc3nc(-c4cc5ccccc5o4)cs3)cc2)CC(C)O1 (stereo not given)	64.3*	-1.2	-3.6	63.4*	71.0*	79.2*	11.8
O=C(Nc1cccc(-c2nc3ncccc3o2)c1)c1cc2ccccc2o1	-2.6	-3.5	-58.5	-0.7	.	.	.
COc1ccc(NC(=O)C(C)(C)Oc2ccc(Cl)cc2)cn1	2.3	-1.3	4.4	0.9	.	.	.
CC(=O)C1(C(=O)NC2CCCC2)CC(c2ccccn2)=NO1 (stereo not given)	1.7	.	.	.	.	.	.
COc1ccc(CCn2c(S)nc3ccccc3c2=O)cc1	36.6*	4.6	-17.4	23.9*	42.4*	50.1*	7.8
S=C(Nc1ccccc1I)OC1CCC12CCC(c1ccccc1)CC2 (stereo not given)	5.0	.	.	.	.	.	.
N#Cc1c(N)nc(SCC(=O)NCc2ccc3c(c2)OCO3)c(C#N)c1-c1cccs1	85.3*	-0.7	-25.8	49.7*	23.4*	40.4*	53.7*	RORg DNA counter=>40
CCCCN1CCN(C(=O)C2CCN(S(=O)(=O)c3ccc4[nH]c(=O)oc4c3)CC2)CC1	0.6	.	.	.	.	.	.
C[C@@H](CO)N(CCc1cn(Cc2ccccc2)nn1)S(=O)(=O)c1ccccc1Br	-4.6	.	.	.	.	.	.
CCOC(=O)CC(=O)CSc1nc(N)c(C#N)c(-c2ccc(F)cc2)c1C#N	-5.0	2.3	-6.9	-0.2	.	.	.
COc1ccc(C=Nn2c(-c3n[nH]c4c3CCC4)n[nH]c2=S)cc1OCc1ccccc1	1.3	.	.	.	.	.	.
N#Cc1c(-c2ccccc2)cc(-c2ccccc2)nc1Br	28.5*	6.0	18.8	8.7*	14.1*	17.4*	10.1
Cn1c2ccccc2c(=O)c2c(=O)n(Cc3ccccc3)c(-c3ccc(F)cc3)nc21	28.5*	-1.5	-3.8	21.3*	28.2*	39.3*	30.1*
Cc1cc(NC(=O)CSc2nc3c(C)cccc3cc2C#N)no1	83.2*	-37.7	-27.4	27.1*	43.2*	71.6*	53.1*	RORg DNA counter=>40
Cc1ccc(OCCOc2ccc(Cl)cc2Cl)c(Br)n1	7.0	.	.	.	.	.	.
Cc1ccc2c(COC(=O)CNS(=O)(=O)c3ccccc3)cc(=O)oc2c1	2.7	.	6.2	1.8	.	.	.

Source: PubChem BioAssay
